Assay results published in ChEMBL document CHEMBL3112497, “Functionally Optimized Neuritogenic Farinosone C Analogs: SAR-Study and Investigations on Their Mode of Action” (ACS Med Chem Lett, 2014).
pEC50, pKi: −log10 of the molar value. One block for each compound: values may come before it. Active and inactive are the calls of the source. No cut-off for these calls is given here.

Tests used:
[1] = test system: PC-12; assay: Neuritogenic activity in rat PC12 cells assessed as induction of neuronal differentiation at 50 uM after 2 days by Giemsa staining-based phase contrast microscopic analysis; format: functional, cell-based
Procedure, shortened: (§1)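 PC12 neurite outgrowth assay (modified procedure) with 2-day incubation; compounds at 50, 20, 10, 5 or 1 μM. Positive control NGF 20 ng mL-1, solvent control DMSO 0.1%. Mean ± SEM, n = 3; unpaired t test, 95% confidence interval.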

[2] = biological target: T1, Fatty-acid amide hydrolase 1 (Homo sapiens) (UniProt O00519); assay: Inhibition of FAAH (unknown origin) at 1 uM
T1 sequence (whole entry): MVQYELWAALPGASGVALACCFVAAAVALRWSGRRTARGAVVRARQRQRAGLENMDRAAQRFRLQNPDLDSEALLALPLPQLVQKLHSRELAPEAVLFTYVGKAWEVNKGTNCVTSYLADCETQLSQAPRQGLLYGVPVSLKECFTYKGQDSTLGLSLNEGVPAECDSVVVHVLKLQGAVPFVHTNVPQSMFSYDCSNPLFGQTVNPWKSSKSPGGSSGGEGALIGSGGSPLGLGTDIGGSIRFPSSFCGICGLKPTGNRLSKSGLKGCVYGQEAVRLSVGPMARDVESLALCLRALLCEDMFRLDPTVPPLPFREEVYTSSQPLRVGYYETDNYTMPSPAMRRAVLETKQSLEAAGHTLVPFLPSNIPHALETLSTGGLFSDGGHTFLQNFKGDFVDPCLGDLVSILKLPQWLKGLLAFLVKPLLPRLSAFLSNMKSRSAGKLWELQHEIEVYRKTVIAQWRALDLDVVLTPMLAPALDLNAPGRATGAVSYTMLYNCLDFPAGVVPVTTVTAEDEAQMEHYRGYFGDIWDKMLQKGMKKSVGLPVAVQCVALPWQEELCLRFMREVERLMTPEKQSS
Procedure, shortened: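 FAAH activity measured with compounds at 1 μM.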

[3] = test system: U-937; assay: Inhibition of anandamide membrane transporter in human U937 cells assessed as inhibition of [3H]-AEA uptake at 10 uM preincubated for 10 to 30 mins followed by [3H]-AEA addition measured after 5 mins by liquid scintillation counting analysis relative to control; format: cell-based
[4] = Cytotoxicity against rat PC12 cells at 1 uM; format: cell-based; conditions: pc-12, 1 µM
[5] = Cytotoxicity against rat PC12 cells at 10 uM; format: cell-based; conditions: pc-12, 10 µM
[6] = test system: PC-12; assay: Neuritogenic activity in rat PC12 cells assessed as induction of neuronal differentiation at 1 uM after 2 days by Giemsa staining-based phase contrast microscopic analysis; format: functional, cell-based; procedure, shortened: as §1
[7] = biological target: Cannabinoid receptor 1 (Homo sapiens, UniProt P21554); assay: Displacement of [3H]-CP55940 from human CB1 receptor expressed in CHO cell membranes after 90 mins by scintillation counting analysis
Chain of Cannabinoid receptor 1 (P21554 whole entry): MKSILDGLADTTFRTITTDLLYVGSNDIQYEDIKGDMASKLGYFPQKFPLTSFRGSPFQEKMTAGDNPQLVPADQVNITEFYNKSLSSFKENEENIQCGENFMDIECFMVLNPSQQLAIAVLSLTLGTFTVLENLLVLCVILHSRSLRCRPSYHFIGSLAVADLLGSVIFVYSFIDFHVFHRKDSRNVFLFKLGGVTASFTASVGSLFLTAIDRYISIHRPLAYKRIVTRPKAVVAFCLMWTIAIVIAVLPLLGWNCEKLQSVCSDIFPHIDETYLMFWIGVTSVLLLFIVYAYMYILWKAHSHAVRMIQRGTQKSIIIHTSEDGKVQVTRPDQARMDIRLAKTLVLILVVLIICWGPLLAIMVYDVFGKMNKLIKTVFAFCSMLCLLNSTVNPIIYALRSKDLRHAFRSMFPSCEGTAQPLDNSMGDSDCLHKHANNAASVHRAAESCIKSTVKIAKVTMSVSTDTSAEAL
Procedure, shortened: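 Membranes from CHO cells stably transfected with human CB1 incubated 90 min at 30 °C with varying compound concentrations and 0.5 nM [3H]-CP55940; WIN55,212-2 as positive control. Mean ± SD, n = 2–3.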

[8] = test system: PC-12; assay: Neuritogenic activity in rat PC12 cells assessed as induction of neuronal differentiation at 20 uM after 2 days by Giemsa staining-based phase contrast microscopic analysis; format: functional, cell-based; procedure, shortened: as §1
[9] = Inhibition of anandamide membrane transporter in human U937 cells assessed as inhibition of [3H]-AEA uptake preincubated for 10 to 30 mins followed by [3H]-AEA addition measured after 5 mins by liquid scintillation counting analysis; format: cell-based; conditions: u-937
Procedure, shortened: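 [3H]AEA transport in human U937 leukemic monocyte lymphoma cells; EC50 and maximal inhibition taken from concentration-dependent curves, n = 3–5.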

[10] = test system: PC-12; assay: Neuritogenic activity in rat PC12 cells assessed as induction of neuronal differentiation at 10 uM after 2 days by Giemsa staining-based phase contrast microscopic analysis; format: functional, cell-based; procedure, shortened: as §1
[11] = test system: PC-12; assay: Neuritogenic activity in rat PC12 cells in presence of CB1 antagonist rimonabant/AM251; format: functional, cell-based
Procedure, shortened: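 PC12 cells co-treated with the CB1 antagonists rimonabant (1 μM and 100 nM) or AM251 (3 μM and 100 nM) alongside the differentiation-inducing compound, in the neurite outgrowth assay.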

[12] = test system: U-937; assay: Potency index, ratio of UCM707 EC50 to compound EC50 for anandamide membrane transporter in human U937 cells; format: cell-based
[13] = Cytotoxicity against rat PC12 cells at 50 uM; format: cell-based; conditions: pc-12, 50 µM
[14] = test system: PC-12; assay: Neuritogenic activity in rat PC12 cells at 100 nM; format: functional, cell-based
[15] = test system: PC-12; assay: Neuritogenic activity in rat PC12 cells assessed as induction of neuronal differentiation at 5 uM after 2 days by Giemsa staining-based phase contrast microscopic analysis; format: functional, cell-based; procedure, shortened: as §1

SMILES: CCCN[C@H](CO)Cc1ccc(O)cc1
Activity [1]: inactive

inhibition [2]: Active
SMILES: CCC(=O)N[C@H](COC)Cc1ccc(OC)cc1
Activity [1]: inactive
inhibition [3]: 20%

pKi [7]: 6.28
SMILES: OCCCCCCCCCCCCCCCN[C@H](CO)Cc1ccc(O)cc1
Activity [4]: Non-toxic
Activity [5]: Toxic
Activity [6]: inactive

SMILES: CC(C)C(=O)N[C@H](CO)Cc1ccc(O)cc1
Activity [1]: inactive

SMILES: CC(/C=C/C(=O)NC(CO)Cc1ccc(O)cc1)=C\C(C)CC(=O)O (configuration not stated)
Activity [8]: Active

SMILES: CCCCC/C=C\C/C=C\C/C=C\C/C=C\CCCC(=O)NCCc1ccoc1
pEC50 [9]: 5.74
Imax [3]: 80%

pEC50 [9]: 6.01
SMILES: CCCCC/C=C\C/C=C\CCCCCCCCN[C@H](CO)Cc1ccc(O)cc1
Activity [4]: Non-toxic
Activity [5]: Toxic
Activity [6]: inactive
Imax [3]: 51%

SMILES: CCC(=O)N[C@H](CO)Cc1ccc(OC(=O)CC)cc1
Activity [1]: inactive

pEC50 [9]: 6.64
pKi [7]: 6.09
SMILES: CCCCC/C=C\C/C=C\CCCCCCCC(=O)N[C@H](CO)Cc1ccc(O)cc1
Activity [10]: Active
Activity [11]: Active
Ratio EC50 [12]: 10
Imax [3]: 52%

inhibition [2]: Active
SMILES: CCC(=O)N[C@@H](Cc1ccc(O)cc1)C(=O)O
Activity [1]: Active
inhibition [3]: 20%

pEC50 [9]: 6.12
SMILES: O=C(CCCCCCCCCCCCCCO)N[C@H](CO)Cc1ccc(O)cc1
Activity [10]: inactive
Imax [3]: 73%

inhibition [2]: Active
SMILES: O=C(CCC(=O)N[C@@H](CO)Cc1ccc(O)cc1)N[C@H](CO)Cc1ccc(O)cc1
Activity [1]: Active
inhibition [3]: 20%

SMILES: CCC(=O)N[C@H](COC(=O)CC)Cc1ccc(O)cc1
Activity [1]: inactive

SMILES: CCCCCCCCCCCCCCCCN[C@H](CO)Cc1ccc(O)cc1
Activity [4]: Non-toxic
Activity [5]: Toxic
Activity [6]: inactive

SMILES: CC(C)(C)C(=O)N[C@H](CO)Cc1ccc(O)cc1
Activity [1]: inactive

SMILES: CCC(=O)N[C@H](CO)Cc1ccc(OC)cc1
Activity [1]: inactive

SMILES: CCC(=O)N[C@H](CO)Cc1ccccc1
Activity [1]: inactive

SMILES: CCC(=O)NCCc1ccc(O)cc1
Activity [13]: Toxic
Activity [1]: inactive

SMILES: CCC(=O)N[C@H](COC)Cc1ccc(O)cc1
Activity [1]: inactive

SMILES: CCCCCCCCC(=O)N[C@H](CO)Cc1ccc(O)cc1
Activity [1]: inactive

SMILES: CCCCC/C=C\C/C=C\C/C=C\C/C=C\CCC(C)C(=O)NCCF (configuration not stated)
Activity [14]: inactive

inhibition [2]: Active
SMILES: O=C(N[C@H](CO)Cc1ccc(O)cc1)c1ccccc1
Activity [13]: Non-toxic
inhibition [3]: 20%

SMILES: CCC(=O)NCCc1ccc(O)c(O)c1
Activity [13]: Toxic
Activity [15]: inactive

SMILES: CCC(=O)N[C@@H](CO)Cc1ccc(O)cc1
Activity [1]: inactive

inhibition [2]: Active
SMILES: O=C(CCCCCCCO)N[C@H](CO)Cc1ccc(O)cc1
Activity [10]: Active
Activity [1]: Active
inhibition [3]: 20%

SMILES: CCC(=O)N[C@H](CO)Cc1ccc(O)cc1
Activity [1]: Active

SMILES: O=C(CCCc1cn(C23CC4CC(CC(C4)C2)C3)nn1)N[C@H](CO)Cc1ccc(O)cc1
Activity [1]: inactive

pEC50 [9]: 6.02
SMILES: CC/C=C\C/C=C\C/C=C\CCCCCCCCN[C@H](CO)Cc1ccc(O)cc1
Activity [4]: Non-toxic
Activity [5]: Toxic
Activity [6]: inactive
Imax [3]: 60%
